Legend:
[1] = biological target: Aldo-keto reductase family 1 member B1 (Rattus norvegicus, UniProt P07943); assay: Inhibitory concentration to aldose reductase (ALR-2) obtained from rat lens
Rattus norvegicus [2] = organism: Rattus norvegicus; assay: Effect of the treatment on day 20 with ophthalmic solution (3%)on development of nuclear cataract in severely galactosemic rats; assay type: functional
How it was run: (§1)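 Sprague Dawley albino rats (45-55 g), 15 per group of equal average body weight, fed 50% D-galactose diet with ad libitum food and water. Eyedrops given four times daily in the precorneal region, starting 1 day before the switch to galactose chow. Vehicle controls were run on galactose and on normal diet. Lenses were checked by slit-lamp after 1% atropine mydriasis, and animals with nuclear cataract (central white opacity) were counted.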

Rattus norvegicus [3] = organism: Rattus norvegicus; assay: Effect of the treatment on day 21 with ophthalmic solution (3%) on development of nuclear cataract in severely galactosemic rats; assay type: functional; how it was run: as §1
Rattus norvegicus [4] = organism: Rattus norvegicus; assay: Effect of the treatment on day 11 with ophthalmic solution (3%)on development of nuclear cataract in severely galactosemic rats; assay type: functional; how it was run: as §1
Rattus norvegicus [5] = organism: Rattus norvegicus; assay: Effect of the treatment on day 12 with ophthalmic solution (3%)on development of nuclear cataract in severely galactosemic rats; assay type: functional; how it was run: as §1
Rattus norvegicus [6] = organism: Rattus norvegicus; assay: Effect of the treatment on day 14 with ophthalmic solution (3%)on development of nuclear cataract in severely galactosemic rats; assay type: functional; how it was run: as §1
Rattus norvegicus [7] = organism: Rattus norvegicus; assay: Effect of the treatment on day 15 with ophthalmic solution (3%)on development of nuclear cataract in severely galactosemic rats; assay type: functional; how it was run: as §1
Rattus norvegicus [8] = organism: Rattus norvegicus; assay: Effect of the treatment on day 16 with ophthalmic solution (3%)on development of nuclear cataract in severely galactosemic rats; assay type: functional; how it was run: as §1
Rattus norvegicus [9] = organism: Rattus norvegicus; assay: Effect of the treatment on day 17 with ophthalmic solution (3%)on development of nuclear cataract in severely galactosemic rats; assay type: functional; how it was run: as §1
Rattus norvegicus [10] = organism: Rattus norvegicus; assay: Effect of the treatment on day 18 with ophthalmic solution (3%)on development of nuclear cataract in severely galactosemic rats; assay type: functional; how it was run: as §1
Rattus norvegicus [11] = organism: Rattus norvegicus; assay: Effect of the treatment on day 19 with ophthalmic solution (3%)on development of nuclear cataract in severely galactosemic rats; assay type: functional; how it was run: as §1
Rattus norvegicus [12] = organism: Rattus norvegicus; assay: Effect of the treatment on day 13 with ophthalmic solution (3%)on development of nuclear cataract in severely galactosemic rats; assay type: functional; how it was run: as §1
Rattus norvegicus [13] = organism: Rattus norvegicus; assay: Effect of the treatment on day 21 with ophthalmic solution (1%) on development of nuclear cataract in severely galactosemic rats; assay type: functional; how it was run: as §1
Rattus norvegicus [14] = organism: Rattus norvegicus; assay: Effect of the treatment on day 11 with ophthalmic solution (1%)on development of nuclear cataract in severely galactosemic rats; assay type: functional; how it was run: as §1
Rattus norvegicus [15] = organism: Rattus norvegicus; assay: Effect of the treatment on day 12 with ophthalmic solution (1%)on development of nuclear cataract in severely galactosemic rats; assay type: functional; how it was run: as §1
Rattus norvegicus [16] = organism: Rattus norvegicus; assay: Effect of the treatment on day 13 with ophthalmic solution (1%)on development of nuclear cataract in severely galactosemic rats; assay type: functional; how it was run: as §1
Rattus norvegicus [17] = organism: Rattus norvegicus; assay: Effect of the treatment on day 14 with ophthalmic solution (1%)on development of nuclear cataract in severely galactosemic rats; assay type: functional; how it was run: as §1
Rattus norvegicus [18] = organism: Rattus norvegicus; assay: Effect of the treatment on day 15 with ophthalmic solution (1%)on development of nuclear cataract in severely galactosemic rats; assay type: functional; how it was run: as §1
Rattus norvegicus [19] = organism: Rattus norvegicus; assay: Effect of the treatment on day 16 with ophthalmic solution (1%)on development of nuclear cataract in severely galactosemic rats; assay type: functional; how it was run: as §1
Rattus norvegicus [20] = organism: Rattus norvegicus; assay: Effect of the treatment on day 17 with ophthalmic solution (1%)on development of nuclear cataract in severely galactosemic rats; assay type: functional; how it was run: as §1
Rattus norvegicus [21] = organism: Rattus norvegicus; assay: Effect of the treatment on day 18 with ophthalmic solution (1%)on development of nuclear cataract in severely galactosemic rats; assay type: functional; how it was run: as §1
Rattus norvegicus [22] = organism: Rattus norvegicus; assay: Effect of the treatment on day 19 with ophthalmic solution (1%)on development of nuclear cataract in severely galactosemic rats; assay type: functional; how it was run: as §1
Rattus norvegicus [23] = organism: Rattus norvegicus; assay: Effect of the treatment on day 20 with ophthalmic solution (1%)on development of nuclear cataract in severely galactosemic rats; assay type: functional; how it was run: as §1

## O=C(O)Cn1nc2n(Cc3ccc(F)c(F)c3)c3ccccc3n2c(=O)c1=O
[1]
  IC50: 4.42 µM

## O=C(O)CN/N=c1\n(Cc2ccc(Cl)cc2)c2ccccc2n1C(=O)C(=O)O
[1]
  IC50: 10 µM

## COc1ccc(Cn2/c(=N\NCC(=O)O)n(C(=O)C(=O)O)c3ccccc32)cc1
[1]
  IC50: 44.5 µM

## O=C(O)CN/N=c1\n(Cc2ccc(Br)cc2F)c2ccccc2n1C(=O)C(=O)O
[1]
  IC50: 12.5 µM

## Cn1/c(=N\NCC(=O)O)n(C(=O)C(=O)O)c2ccccc21
[1]
  IC50: 109 µM

## O=C(O)CN/N=c1\n(Cc2ccccc2)c2ccccc2n1C(=O)C(=O)O
[1]
  IC50: 4.5 µM

## O=C(O)Cn1nc2n(Cc3ccc(F)cc3)c3ccccc3n2c(=O)c1=O
[1]
  IC50: 4.58 µM

## CCCn1c2ccccc2n2c(=O)c(=O)n(CC(=O)O)nc12
[1]
  IC50: 37.2 µM

## O=C(O)Cn1nc2n(Cc3ccc(Br)cc3F)c3ccccc3n2c(=O)c1=O
[1]
  IC50: 4.47 µM

## O=C(O)CN/N=c1\n(Cc2ccc(C(F)(F)F)cc2)c2ccccc2n1C(=O)C(=O)O
[1]
  IC50: 2.63 µM

## Cc1ccc(Cn2c3ccccc3n3c(=O)c(=O)n(CC(=O)O)nc23)cc1
[1]
  IC50: 13.3 µM

## O=C(O)Cc1nnc2nc3ccccc3n2c1O
[1]
  IC50: 35.9 µM

## O=C(O)Cn1nc2n(Cc3ccc(C(F)(F)F)cc3)c3ccccc3n2c(=O)c1=O
[1]
  IC50: 23.9 µM

## CC(C)OC(=O)Cn1nc2n(Cc3ccccc3)c3ccccc3n2c(=O)c1=O
Rattus norvegicus [2]
  Nuclear cataract: 40%
Rattus norvegicus [3]
  Nuclear cataract: 40%
Rattus norvegicus [4]
  Nuclear cataract: 0%
Rattus norvegicus [5]
  Nuclear cataract: 10%
Rattus norvegicus [6]
  Nuclear cataract: 10%
Rattus norvegicus [7]
  Nuclear cataract: 10%
Rattus norvegicus [8]
  Nuclear cataract: 10%
Rattus norvegicus [9]
  Nuclear cataract: 10%
Rattus norvegicus [10]
  Nuclear cataract: 40%
Rattus norvegicus [11]
  Nuclear cataract: 40%
Rattus norvegicus [12]
  Nuclear cataract: 10%

## Cn1c2ccccc2n2c(=O)c(CC(=O)O)nnc12
[1]
  IC50: 17 µM

## O=C(O)Cn1nc2n(Cc3ccc(Cl)cc3)c3ccccc3n2c(=O)c1=O
[1]
  IC50: 4.15 µM

## O=C(O)CN/N=c1\n(Cc2ccc(F)c(F)c2)c2ccccc2n1C(=O)C(=O)O
[1]
  IC50: 9.72 µM

## COc1ccc(Cn2c3ccccc3n3c(=O)c(=O)n(CC(=O)O)nc23)cc1
[1]
  IC50: 42.6 µM

## O=C(O)CN/N=c1\n(CC(=O)O)c2ccccc2n1C(=O)C(=O)O
[1]
  IC50: 236 µM

## O=C(O)Cn1nc2n(Cc3ccccc3)c3ccccc3n2c(=O)c1=O
[1]
  IC50: 0.36 µM
Rattus norvegicus [2]
  Nuclear cataract: 50%
Rattus norvegicus [3]
  Nuclear cataract: 50%
Rattus norvegicus [4]
  Nuclear cataract: 0%
Rattus norvegicus [5]
  Nuclear cataract: 0%
Rattus norvegicus [6]
  Nuclear cataract: 10%
Rattus norvegicus [7]
  Nuclear cataract: 10%
Rattus norvegicus [8]
  Nuclear cataract: 10%
Rattus norvegicus [9]
  Nuclear cataract: 10%
Rattus norvegicus [10]
  Nuclear cataract: 40%
Rattus norvegicus [11]
  Nuclear cataract: 40%
Rattus norvegicus [12]
  Nuclear cataract: 0%

## O=C(O)CN/N=c1\n(Cc2ccc(F)cc2)c2ccccc2n1C(=O)C(=O)O
[1]
  IC50: 14.8 µM

## Cn1c2ccccc2n2c(=O)c(=O)n(CC(=O)O)nc12
[1]
  IC50: 24.8 µM

## O=C(O)Cn1nc2n(CC(=O)O)c3ccccc3n2c(=O)c1=O
[1]
  IC50: 13.5 µM

## O=C(O)Cc1nnc2n(Cc3ccccc3)c3ccccc3n2c1=O
[1]
  IC50: 5.44 µM

## Cc1ccc(Cn2/c(=N\NCC(=O)O)n(C(=O)C(=O)O)c3ccccc32)cc1
[1]
  IC50: 45.9 µM

## CCCn1/c(=N\NCC(=O)O)n(C(=O)C(=O)O)c2ccccc21
[1]
  IC50: 46.5 µM

## COc1ccc2c(C(=S)N(C)CC(=O)O)cccc2c1C(F)(F)F [TOLRESTAT]
[1]
  IC50: 0.05 µM
Rattus norvegicus [2]
  Nuclear cataract: 0%
Rattus norvegicus [13]
  Nuclear cataract: 47%
Rattus norvegicus [3]
  Nuclear cataract: 0%
Rattus norvegicus [14]
  Nuclear cataract: 0%
Rattus norvegicus [4]
  Nuclear cataract: 0%
Rattus norvegicus [15]
  Nuclear cataract: 0%
Rattus norvegicus [5]
  Nuclear cataract: 0%
Rattus norvegicus [16]
  Nuclear cataract: 0%
Rattus norvegicus [17]
  Nuclear cataract: 23%
Rattus norvegicus [6]
  Nuclear cataract: 0%
Rattus norvegicus [18]
  Nuclear cataract: 32%
Rattus norvegicus [7]
  Nuclear cataract: 0%
Rattus norvegicus [19]
  Nuclear cataract: 32%
Rattus norvegicus [8]
  Nuclear cataract: 0%
Rattus norvegicus [20]
  Nuclear cataract: 32%
Rattus norvegicus [9]
  Nuclear cataract: 0%
Rattus norvegicus [21]
  Nuclear cataract: 43%
Rattus norvegicus [10]
  Nuclear cataract: 0%
Rattus norvegicus [22]
  Nuclear cataract: 43%
Rattus norvegicus [11]
  Nuclear cataract: 0%
Rattus norvegicus [23]
  Nuclear cataract: 47%
Rattus norvegicus [12]
  Nuclear cataract: 0%

Source: ChEMBL document CHEMBL1134301, “[1,2,4]Triazino[4,3-a]benzimidazole acetic acid derivatives: a new class of selective aldose reductase inhibitors” (J Med Chem, 2001)
